{"data": "Measurements of several laboratories"}
{"Structure (SMILES)": "COc1ccc([C@@]23Oc4cc(OC)cc(OC)c4[C@@]24N=C(C2CC2)N[C@@]4(O)[C@H](C(=O)N(C)OC)[C@H]3c2ccccc2)cc1", "target or system": "Vero", "test": "cell growth or viability, MTT", "setting": "24 h", "quantity": "CC50", "value": "> 20 µM"}
{"Structure (SMILES)": "COc1ccsc1CNCC[C@@]1(c2ccccn2)CCOC2(CCCC2)C1", "test system": "human, plasma", "setting": "intravenous, 3 mg, single dose, healthy volunteers, infusion", "quantity": "Vd", "value": "129 L"}
{"Structure (SMILES)": "CC(C)(N)CNC(=O)O[C@H]1CCC[C@@]2(C1)OOC1(O2)C2CC3CC(C2)CC1C3 (some centres unmarked)", "test system": "male CD-1 mouse, plasma", "setting": "oral, 10 mg/kg", "quantity": "Cmax", "value": "191 ng/mL"}
{"Structure (SMILES)": "COCC1=N[C@@]2(O)[C@H](C(=O)N(C)OC)[C@@H](c3ccccc3)[C@]3(c4ccc(OC)cc4)Oc4cc(OC)cc(OC)c4[C@]23N1", "target or system": "Vero", "test": "cell growth or viability, MTT", "setting": "24 h", "quantity": "CC50", "value": "> 20 µM"}
{"Structure (SMILES)": "CNC(=O)c1ccc(-c2cnn3ccc(C(=O)N(C)c4ccc(Cl)c(C(=O)O)c4)cc23)cc1", "test system": "female C57BL/6 mouse, plasma", "setting": "oral, 3 mg/kg/day", "quantity": "Cmax", "value": "1 ng/mL"}
{"Structure (SMILES)": "CC(O)(CS(=O)(=O)c1ccc(F)cc1)C(=O)Nc1ccc(C#N)c(C(F)(F)F)c1 (centres unmarked)", "target or system": "Vero", "test": "cell growth or viability, resazurin", "quantity": "CC50", "value": "> 100 µM"}
{"Structure (SMILES)": "CNC(=O)c1ccc(-c2cnn3ccc(C(=O)N(C)c4ccc(Cl)c(C(=O)OC)c4)cc23)cc1", "test system": "female C57BL/6 mouse, plasma", "setting": "oral, 1 mg/kg/day", "quantity": "Cmax", "value": "0.1 ng/mL"}
{"Structure (SMILES)": "NCCNC(=O)O[C@H]1CCC[C@@]2(C1)OOC1(O2)C2CC3CC(C2)CC1C3 (some centres unmarked)", "test system": "male CD-1 mouse, plasma", "setting": "oral, 10 mg/kg", "quantity": "Cmax", "value": "240 ng/mL"}
